We go through 11 compounds from ChEMBL document CHEMBL3272005 (J Med Chem, 1978).

Each structure is given as a SMILES string.

Series [1] is described as follows: Plasma concentration in ventricular arrthymia patient at 1.4 mg/min, iv administered for 36 hrs measured after 30 hrs. The class given is ADME, organism-based. The note with it: human.
Series [2] in a line: Drug level in ventricular arrthymia patient urine treated with lidocaine at 1.4 mg/min, iv administered for 36 hrs measured after 30 hrs measured after 30 hrs. The class given is ADME, organism-based. The note with it: human, in vivo. The gist of the method: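 Aliquots were analysed immediately after collection by CIMS stable isotope dilution with deuterated analogues as internal standards. Analysis was run before and after TiCl3 reduction of the urine.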

Series [3] deals with Salmonella typhimurium. Description: Genotoxicity in Salmonella typhimurium TA-1538 after 2 days by Ames test in presence of C57BL/6J mouse liver S9 fraction relative to control. The note with it: salmonella enterica subsp. enterica serovar typhimurium, s9, 48 h. It is filed as toxicity, organism-based. A general note: In the Ames test, an excess of revertant colonies over the control signals mutagenicity.

Series [4] deals with Salmonella typhimurium. As to the kind of experiment: Genotoxicity in Salmonella typhimurium TA-1538 after 2 days by Ames test relative to control. The class given is toxicity, organism-based. The note with it: salmonella enterica subsp. enterica serovar typhimurium, 48 h. The gist of the method: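 Compounds were tested at 1, 10, 100 and 500 μg, added in Me2SO to top agar. His+ revertant colonies were counted after 2 days at 37 °C and compared with Me2SO-only plates.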

Series [5] can be described thus: Drug level in po dosed human urine treated with lidocaine. The class given is ADME, organism-based. The note with it: in vivo. The gist of the method:
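Analysed by chemical-ionization MS stable isotope dilution, with deuterated N-hydroxy analogues as internal standards. Samples were measured before and after TiCl3 reduction. Released 2,6-dimethylaniline was followed by m/e 122/124 ratios and by GC-CIMS selected ion monitoring. Values are given as % of dose.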

The species named for another series is Mus musculus. Description: Carcinogenic activity in Swiss albino mouse. The class given is toxicity, organism-based. The note with it: in vivo.

Consider `CCNCC(=O)Nc1c(C)cccc1C`, for which the concentration at 30 h in series [1] came out at 680 ng/mL. For the same compound, the Drug excretion entry in series [2] and in series [5] was “metabolite_detected” throughout. Moreover, the Activity entry in the series on Salmonella typhimurium [3] and in the series on Salmonella typhimurium [4] was “Non-toxic” in each case.

With `Cc1cccc(C)c1N`, the Activity entry with Salmonella typhimurium [3] and with Salmonella typhimurium [4] was “Non-toxic” in each case.

With `CCN(CC)CC(=O)N(O)c1c(C)cccc1C`, the Activity entry with Salmonella typhimurium [3], in the series on Salmonella typhimurium [4] and in the series listed under Mus musculus was “Non-toxic” throughout.

As for `CCNCC(=O)N(O)c1c(C)cccc1C`, the Activity entry in the series with Salmonella typhimurium [3], in the series with Salmonella typhimurium [4] and in the series filed under Mus musculus was “Non-toxic” each time.

As for `[2H]C([2H])(C)N(CC)CC(=O)Nc1c(C)cccc1C`, the Drug excretion result in series [2] and in series [5] was “metabolite_detected” each time.

With `[2H]C([2H])(NCC)C(=O)Nc1c(C)cccc1C`, the Drug excretion result in series [2] and in series [5] was “metabolite_detected” in each case.

Consider `[2H]C([2H])(C)N(CC(=O)N(O)c1c(C)cccc1C)C([2H])([2H])C`, for which the Activity result in the series listed under Mus musculus is “Non-toxic”.

With `Cc1cccc(C)c1NO`, the Drug excretion entry in series [2] and in series [5] was “metabolite_detected” each time. Further, the Activity result in the series with Salmonella typhimurium [3], with Salmonella typhimurium [4] and in the series listed under Mus musculus was “Non-toxic” throughout.

With `[2H]C([2H])([2H])CNCC(=O)N(O)c1c(C)cccc1C`, in the series listed under Mus musculus, the Activity entry was “Non-toxic”.

As to `Cc1cccc(C)c1N(O)C(=O)CCl`, in the series filed under Mus musculus, the Activity entry is listed as “Non-toxic”.

The compound `CCN(CC)CC(=O)Nc1c(C)cccc1C` [LIDOCAINE] yielded a concentration at 30 h in series [1] of 3100 ng/mL. The Drug excretion result in series [2] and in series [5] was “metabolite_detected” each time.
